Broadly, the IC50 is the point on the concentration scale where inhibition reaches its midpoint. Usually solubility stands for how much of the substance goes into solution per volume. Low readings indicate little dissolved substance, high ones much dissolved substance. Broadly, the half-life is the time in which the quantity being followed falls by half.

In data set [1] the test system is SH-SY5Y. Put plainly: Neuroprotective activity against oxygen-glucose deprivation-induced morphological changes in human SH-SY5Y cells assessed as suppression of bright cell body appearance preincubated for 2 hrs followed by OGD-challenge and measured after 24 hrs by microscopic analysis. It counts as functional, cell-based. The method, boiled down:
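SH-SY5Y cells treated immediately before 2 h OGD (glucose/serum-free, hypoxia chamber, 37 °C), then reoxygenated; morphology (neurites, cell body, cell number) inspected by light microscopy 24 h after insult.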

Data set [2] concerns HT-22. Nature of the data set: Neuroprotective activity against glutamate-induced cell death in mouse HT22 cells assessed as increase in cell viability up to 4 uM preincubated for 2 hrs followed by glutamate-challenge and measured after 24 hrs by MTT assay. It is filed as functional, cell-based. The method, boiled down: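 HT22 mouse hippocampal cells (DMEM, 10% FBS) seeded 5×10^4 cells/ml and grown 12 h. Compound added for 2 h, then 10 mM L-glutamic acid hydrochloride for 24 h. Viability by MTT at 490 nm as % of control; mean ± SD, n = 3.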

Data set [3] concerns Rattus norvegicus. Put plainly: Neuroprotective activity in Sprague-Dawley rat model of middle cerebral artery occlusion-induced ischemia-reperfusion injury assessed as reduction in disease severity score at 1 mg/kg, iv measured 24 hrs post-reperfusion. It counts as functional, organism-based. The gist of the method: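 Male Sprague-Dawley rats anesthetized with chloral hydrate (400 mg/kg i.p.); left MCA occluded by intraluminal nylon suture for 2 h, then withdrawn. Compound in 0.9% saline given by tail vein immediately after reperfusion; body temperature held at 37.0 ± 0.5 °C. mNSS scored 24 h later; n = 15–18, mean ± SEM.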

Data set [4] deals with SH-SY5Y. Put plainly: Neuroprotective activity against H2O2-induced cell death in human SH-SY5Y cells assessed as cell viability at 1 to 4 uM preincubated for 2 hrs followed by H2O2-challenge by MTT assay (reference value: 45.73%). It is filed as functional. (Tetrazolium dyes change colour on reduction, which living cells bring about.)
Data set [5] deals with Rattus norvegicus. Nature of the data set: Neuroprotective activity in Sprague-Dawley rat model of middle cerebral artery occlusion-induced ischemia-reperfusion injury assessed as infarction volume at 0.3 mg/kg, iv by TTC staining based assay (reference value: 39%). It is filed as functional. The gist of the method:
(§1)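 Male Sprague-Dawley rats under chloral hydrate (400 mg/kg, i.p.); nylon monofilament through the left internal carotid artery occluded the MCA origin for 2 h, then was withdrawn for reperfusion. Drug in 0.9% saline was injected via the tail vein immediately after reperfusion. After 24 h, 2 mm coronal sections were stained with 1% TTC at 37 °C for 15 min and fixed in 4% paraformaldehyde. Infarct % = (normal hemisphere − non-infarcted ischemic hemisphere)/normal hemisphere ×100. n=15-18, mean ± SEM.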

Data set [6] relates to Rattus norvegicus. Put plainly: Neuroprotective activity in iv dosed Sprague-Dawley rat model of middle cerebral artery occlusion-induced ischemia-reperfusion injury assessed as concentration required to reduce infarction volume to < 26% by TTC staining based assay. It is filed as functional. The method, boiled down:
as §1

The subject of data set [7] is Rattus norvegicus. Nature of the data set: Neuroprotective activity in Sprague-Dawley rat model of middle cerebral artery occlusion-induced ischemia-reperfusion injury assessed as infarction volume at 1 mg/kg, iv by TTC staining based assay (reference value: 39%). It is filed as functional. The gist of the method:
as §1

Data set [8] deals with SH-SY5Y. Put plainly: Neuroprotective activity against oxygen-glucose deprivation-induced morphological changes in human SH-SY5Y cells assessed as suppression of cell shrinkage […] and measured after 24 hrs by microscopic analysis. It counts as functional, cell-based.
For data set [9], the system named is SH-SY5Y. Put plainly: Neuroprotective activity against oxygen-glucose deprivation-induced morphological changes in human SH-SY5Y cells assessed as suppression of neurite disappearance […] and measured after 24 hrs by microscopic analysis. It counts as functional, cell-based.
Data set [10] concerns SH-SY5Y. Put plainly: Neuroprotective activity against oxygen-glucose deprivation-induced apoptosis in human SH-SY5Y cells assessed as early apoptotic cells at 4 uM preincubated for 2 hrs followed by OGD-challenge and measured after 24 hrs by Annexin V-FITC/propidium iodide staining-based flow cytometric method (reference value: 17.1%). It counts as functional. A general note: A flow cytometer gives signals particle by particle.

The test system of data set [11] is SH-SY5Y. Nature of the data set: Cytotoxicity against human SH-SY5Y cells assessed as reduction in cell viability measured after 24 hrs by MTT assay. It is filed as cell-based. The gist of the method:
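SH-SY5Y cells (1:1 MEM/F12, 10% FBS) seeded 3 × 10^4 cells/well, grown 24 h, then exposed without insult for 24 h to 1.56–100 µM or to 1 and 10 µM (DMSO stock diluted in medium). MTT read at 490 nm; viability as % of untreated control.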

For data set [12], the system named is MRC5. Put plainly: Cytotoxicity against human MRC5 cells assessed as reduction in cell viability measured after 72 hrs by CCK8 assay. It counts as cell-based. Particulars: MRC5, 72 h. The method, boiled down:
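MRC-5 cells grown in MEM with 10% FBS, NEAA, 5% CO2 at 37 °C; seeded 7000 cells/well, treated at several concentrations for 72 h. Viability by CCK-8 absorbance at 450 nm, expressed as % of vehicle-treated cells; IC50 reported as mean ± SD.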

Data set [13] deals with SH-SY5Y. Nature of the data set: Neuroprotective activity against oxygen-glucose deprivation-induced morphological changes in human SH-SY5Y cells assessed as increase in cell number added immediately before OGD-challenge and measured after 24 hrs by microscopic analysis.
The nature of data set [14]: Solubility of the compound in […] incubated for 24 hrs by HPLC analysis. It counts as physicochemical.
For data set [15], the system named is SH-SY5Y. Put plainly: Neuroprotective activity against oxygen-glucose deprivation-induced apoptosis in human SH-SY5Y cells assessed as necrotic cells at 4 uM preincubated for 2 hrs followed by OGD-challenge and measured after 24 hrs by Annexin V-FITC/propidium iodide staining-based flow cytometric method (reference value: 6.46%). It is filed as functional.

Data set [16] can be described thus: Half life in mouse liver microsomes at 1 uM in presence of NADPH by LC-MS/MS analysis. It counts as ADME, Microsome. A general note: Liver microsomes are a subcellular fraction often used to study metabolism.
Data set [17] concerns SH-SY5Y. Nature of the data set: Neuroprotective activity against oxygen-glucose deprivation-induced apoptosis in human SH-SY5Y cells assessed as late apoptotic cells at 4 uM preincubated for 2 hrs followed by OGD-challenge and measured after 24 hrs by Annexin V-FITC/propidium iodide staining-based flow cytometric method (reference value: 28.2%). It counts as functional.
The test system of data set [18] is SH-SY5Y. Put plainly: Neuroprotective activity against oxygen-glucose deprivation-induced apoptosis in human SH-SY5Y cells assessed as viable cells at 4 uM preincubated for 2 hrs followed by OGD-challenge and measured after 24 hrs by Annexin V-FITC/propidium iodide staining-based flow cytometric method (reference value: 48.2%). It counts as functional. Particulars: read-out: Activity.

Data set [19] has as its target Voltage-gated inwardly rectifying potassium channel KCNH2 (Homo sapiens, UniProt Q12809). Put plainly: Inhibition of human ERG stably expressed in CHO cells at -80 mV by automated Qpatch electrophysiological assay. It counts as cell-based.
The test system of data set [20] is Rattus norvegicus. Nature of the data set: Neuroprotective activity in Sprague-Dawley rat model of middle cerebral artery occlusion-induced ischemia-reperfusion injury assessed as infarction volume at 3 mg/kg, iv by TTC staining based assay (reference value: 39%). It counts as functional. The method, boiled down:
as §1

The source made the active and inactive calls. The calls are words filed in the database; no cut-off is given here.

Sequence of Voltage-gated inwardly rectifying potassium channel KCNH2 (Q12809 whole entry, the tested form may be a part): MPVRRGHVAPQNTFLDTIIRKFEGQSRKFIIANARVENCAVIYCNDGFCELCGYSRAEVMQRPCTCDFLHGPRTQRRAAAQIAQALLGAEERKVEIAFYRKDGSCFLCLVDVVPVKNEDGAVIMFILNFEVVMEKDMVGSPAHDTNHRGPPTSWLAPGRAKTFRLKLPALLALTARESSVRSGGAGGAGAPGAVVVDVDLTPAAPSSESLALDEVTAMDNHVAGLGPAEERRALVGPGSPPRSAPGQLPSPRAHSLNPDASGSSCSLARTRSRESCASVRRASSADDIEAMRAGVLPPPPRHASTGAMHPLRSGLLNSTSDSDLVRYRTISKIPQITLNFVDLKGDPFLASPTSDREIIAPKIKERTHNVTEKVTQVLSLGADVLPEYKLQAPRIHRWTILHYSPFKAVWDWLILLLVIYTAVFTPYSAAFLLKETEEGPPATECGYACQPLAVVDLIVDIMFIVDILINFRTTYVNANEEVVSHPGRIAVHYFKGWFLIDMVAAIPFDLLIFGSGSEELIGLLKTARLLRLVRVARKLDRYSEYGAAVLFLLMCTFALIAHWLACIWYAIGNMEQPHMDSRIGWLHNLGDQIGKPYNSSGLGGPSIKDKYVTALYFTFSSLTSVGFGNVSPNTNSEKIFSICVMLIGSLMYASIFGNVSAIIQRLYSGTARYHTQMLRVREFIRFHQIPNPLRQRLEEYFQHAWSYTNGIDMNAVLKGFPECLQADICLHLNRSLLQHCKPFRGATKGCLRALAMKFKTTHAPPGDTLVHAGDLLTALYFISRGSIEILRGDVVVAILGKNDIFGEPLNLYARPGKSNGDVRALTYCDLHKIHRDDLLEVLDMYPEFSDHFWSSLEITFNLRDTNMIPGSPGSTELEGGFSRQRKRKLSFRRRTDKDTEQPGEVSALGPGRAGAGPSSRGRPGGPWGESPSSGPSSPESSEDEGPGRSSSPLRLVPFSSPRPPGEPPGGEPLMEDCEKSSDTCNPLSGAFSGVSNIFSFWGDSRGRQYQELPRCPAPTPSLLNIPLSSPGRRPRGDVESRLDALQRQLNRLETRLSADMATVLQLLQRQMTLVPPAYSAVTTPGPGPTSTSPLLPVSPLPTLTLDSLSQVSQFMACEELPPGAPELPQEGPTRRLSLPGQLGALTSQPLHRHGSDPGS

For `Cc1cc([C@@H]2C[C@@H]3CC[C@H]2C3)n(O)c(=O)c1.NCCO`, the result in data set [1], in data set [2], in data set [3], in [8], in data set [9] and in data set [13] was Active. In addition, the Activity result in data set [4] was “<=80%”; in data set [5] it was 25%; in data set [6], 0.3 mg/kg; in [7], 23%; in data set [10], 9.36%; in [15] it was 4.87%. In data set [17], the Activity is listed as 16%. For the same compound, the figures for the IC50 in data set [11], in data set [12] and in data set [19] were greater than 100 µM, 23.6 µM and greater than 40 µM, respectively. The compound also showed a solubility at 24 h in [14] of 10.9 mg/mL. Besides, in data set [16], the half-life at 1 µM is 1.53 h. Besides, the viability at 4 µM in data set [18] amounted to 69.8%.
With `Cc1cc(C2CCCCC2)n(O)c(=O)c1.NCCO` [CICLOPIROX OLAMINE], the Activity entry in [4] was “<=80%”; in data set [6], 3 mg/kg; in data set [20] it was 26%. The IC50 in data set [11] is greater than 100 µM; in data set [12] it was 23.5 µM; in data set [19], greater than 40 µM. The solubility in [14] (buffer, 24 h) was 6.82 mg/mL. Also, the half-life at 1 µM in [16] was found to be 0.886 h.
